Measured values gathered from unrelated publications.
Protocols differ between the studies behind these lines.
Sample: plasma

| Compound | host | route | dose | notes | Tmax |
| --- | --- | --- | --- | --- | --- |
| COc1ccc(-c2c(Nc3ccccn3)[nH]c3c(C4=CCCCC4)c(-c4ccccc4)nn3c2=O)cc1 | human | oral | 200 mg twice daily | multiple doses, patients | 1 h |
| OC[C@H]1O[C@@H](c2cc(Cc3ccc(C4CC4)cc3)c(Cl)c3c2CCO3)[C@H](O)[C@@H](O)[C@@H]1O | human | oral | 0.3 mg | single dose, fasted, healthy volunteers | 1.25 h |
| CC(=O)N(C)[C@H]1CCN(C(=O)c2cnc3c(c2)C[C@](C)(c2ccc(F)cc2)N3)C1 | male human | oral | 30 mg | multiple doses, once daily, steady state | 0.75 h |
| CC(C)n1cc(C#N)c2cc(-n3cc(C(=O)O)cn3)ccc21 | human | oral | 25 mg | single dose, fasted, healthy volunteers | 3.26 h |
| C[C@@H](Oc1ccc(S(C)(=O)=O)cc1C(=O)N1C[C@@H]2C[C@]2(c2cc(C(F)(F)F)on2)C1)C(F)(F)F | human | oral | 10 mg | single dose, fed | 2.5 h |
| N#Cc1cccc(-c2ccc3ncc(-c4cc(F)cc(F)c4)c(N4CCC(N)CC4)c3c2)c1O | male human | intravenous | 50 µg | – | 0.03 h |
| O=C(COc1ccc(Cl)cc1)NC12CC(c3nnc([C@H]4C[C@@H](OC(F)(F)F)C4)o3)(C1)C2 | human | oral | 45 mg | single dose, fasted, healthy volunteers | 8.02 h |
| COc1ccc(F)cc1C(=O)NCc1ccc(-c2nn([C@@H](C)C(F)(F)F)c(N)c2C(N)=O)cc1 | male human | oral | 200 mg | single dose | 5 h |
| COc1ccc2c(c1)CN(C(=O)CCN1CCC(Cc3ccccc3)CC1)CC[S@@+]2[O-] | male human | intravenous | 0.15 mg/kg | healthy volunteers | 0 h |
